According to publication PMC6331712 (ChemistryOpen, 2019):
Several values for one entry are separate records, joined by “and”; a condition that tells them apart may be missing. Equal entries are not always repeated.

What was measured:
[1] = LogD7.4 determination from HPLC retention times with calibration curve; type: physicochemical; settings: pH 7.4; for logD 7.4: from HPLC retention factor and calibration curve
[2] = Anodic peak potential by cyclic voltammetry; type: physicochemical; settings: 1.0 mM compound in 100 mM TRIS‐buffer (pH 7.4)
[3] = target: KV7.2/KV7.3 channel (Homo sapiens, UniProt O43525+O43526); type: cell-based; settings: for Emax: HEK293; for KV7.2/KV7.3 channel opening activity (in words): thallium flux assay, compared with 1
Chain of KV7.2/KV7.3 channel (O43525 whole entry): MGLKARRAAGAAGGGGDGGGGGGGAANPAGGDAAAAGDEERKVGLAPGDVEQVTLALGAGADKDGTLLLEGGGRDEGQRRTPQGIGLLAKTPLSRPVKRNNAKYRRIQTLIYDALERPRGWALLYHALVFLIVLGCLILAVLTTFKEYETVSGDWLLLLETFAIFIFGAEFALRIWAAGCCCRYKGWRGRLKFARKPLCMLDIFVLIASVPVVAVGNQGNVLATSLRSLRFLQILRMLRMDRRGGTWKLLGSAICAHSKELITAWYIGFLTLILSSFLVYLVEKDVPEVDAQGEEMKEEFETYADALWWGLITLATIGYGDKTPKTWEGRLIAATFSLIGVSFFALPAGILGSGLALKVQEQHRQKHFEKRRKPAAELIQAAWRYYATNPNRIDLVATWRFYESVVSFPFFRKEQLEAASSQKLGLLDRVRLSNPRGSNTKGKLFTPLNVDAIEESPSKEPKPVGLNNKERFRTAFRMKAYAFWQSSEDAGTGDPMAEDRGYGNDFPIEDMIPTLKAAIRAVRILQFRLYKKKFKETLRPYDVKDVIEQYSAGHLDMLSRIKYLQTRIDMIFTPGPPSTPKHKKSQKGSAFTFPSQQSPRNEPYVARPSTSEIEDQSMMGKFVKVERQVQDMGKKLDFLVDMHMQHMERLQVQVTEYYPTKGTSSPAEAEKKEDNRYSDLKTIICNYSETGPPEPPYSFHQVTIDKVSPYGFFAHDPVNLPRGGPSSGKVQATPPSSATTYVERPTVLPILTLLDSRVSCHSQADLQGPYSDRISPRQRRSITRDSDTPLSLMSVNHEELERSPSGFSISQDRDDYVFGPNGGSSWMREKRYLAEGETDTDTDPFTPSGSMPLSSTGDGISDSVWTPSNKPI
Chain of KV7.2/KV7.3 channel (O43526 whole entry): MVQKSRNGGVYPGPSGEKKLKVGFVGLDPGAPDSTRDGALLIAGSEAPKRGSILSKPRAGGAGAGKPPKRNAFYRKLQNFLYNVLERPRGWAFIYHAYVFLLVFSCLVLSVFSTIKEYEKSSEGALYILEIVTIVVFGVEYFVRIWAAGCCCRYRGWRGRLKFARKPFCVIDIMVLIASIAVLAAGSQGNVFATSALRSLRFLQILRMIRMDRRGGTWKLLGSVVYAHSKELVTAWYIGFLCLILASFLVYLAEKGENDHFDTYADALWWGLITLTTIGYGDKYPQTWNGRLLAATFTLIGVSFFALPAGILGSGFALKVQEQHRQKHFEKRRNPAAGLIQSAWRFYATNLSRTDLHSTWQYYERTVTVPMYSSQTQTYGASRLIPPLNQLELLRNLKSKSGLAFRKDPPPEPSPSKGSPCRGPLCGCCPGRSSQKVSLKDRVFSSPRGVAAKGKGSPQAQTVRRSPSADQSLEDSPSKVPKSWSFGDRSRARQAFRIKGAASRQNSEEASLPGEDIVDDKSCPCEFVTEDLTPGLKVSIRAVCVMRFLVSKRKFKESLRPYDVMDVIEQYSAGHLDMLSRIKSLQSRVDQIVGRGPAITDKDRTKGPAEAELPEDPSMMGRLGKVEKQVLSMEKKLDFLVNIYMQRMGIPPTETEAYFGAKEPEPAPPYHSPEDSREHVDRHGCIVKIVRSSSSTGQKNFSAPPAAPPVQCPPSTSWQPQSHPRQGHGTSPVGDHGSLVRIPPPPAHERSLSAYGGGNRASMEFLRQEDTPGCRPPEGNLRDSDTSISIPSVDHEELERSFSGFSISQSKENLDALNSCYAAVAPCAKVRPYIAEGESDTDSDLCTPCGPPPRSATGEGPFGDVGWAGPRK

[4] = system: TAMH cells; experiment: MTT cell viability assay, TAMH cells; type: cell-based, mouse; settings: for LD50 / LD25: TAMH cells, MTT; for LD50: 24 h exposure; for LD25: 48 h exposure; for Tox./Act. (toxicity/activity ratio, safety index): average LD25 (48 h, TAMH) divided by average EC50 (KV7.2/3)
In short: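 MTT viability read-out in TAMH (transgenic mouse hepatocyte) and HEP-G2 (human hepatoma) cell lines. LD50 was taken after 24 h of exposure. […] LD50 values are means with standard deviations of 4–5 independent determinations. The ratio uses the mean EC50 from a thallium-flux KV7.2/3 assay (30 min exposure, four-parameter logistic fit).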

[5] = system: HEP‐G2 cells; experiment: MTT cell viability assay, HEP-G2 cells; type: cell-based, human; settings: for LD50 / LD25: HEP‐G2 cells, MTT; for LD50: 24 h exposure; for LD25: 48 h exposure; for Tox./Act. (toxicity/activity ratio, safety index): average LD25 (48 h, HEP‐G2) divided by average EC50 (KV7.2/3)

Row | Compound | chromatographic logD [1] | Anodic peak potential E pa [2] | EC50 [3] [nM] | Emax [3] [%] | KV7.2/KV7.3 channel opening activity (in words) [3] | LD50 [4] [µM] | LD25 [4] | Tox./Act. (toxicity/activity ratio, safety index) [4] | LD50 [5] [µM] | LD25 [5] [µM] | Tox./Act. (toxicity/activity ratio, safety index) [5] | logD 7.4 [1]
1 | Nc1nc(SCc2ccc(F)cc2)ccc1NC(=O)c1ccc(F)c(F)c1 [9 a, N-{2-A mino-6-[(4-fluorobenzyl)thio]pyridin-3-yl}-3,4-difluorobenzamide] | 3.9 | 442 mV | 260 ± 82 | 100 ± 23 | as active as the marketed drug 1 | >30 | 13 ± 04 µM | 50 | 8 ± 3 | 4 ± 1 | 15 | –
2 | CCOC(=O)Nc1ccc(SCc2ccc(-c3ccccc3)cc2)nc1N [9 b, Ethyl-{6-[(1,1'-biphenyl-4-yl)methylthio]-2-aminopyridin-3-yl}carbamate] | 4.34 | 452 mV | 253 ± 42 | 69 ± 9 | as active as the marketed drug 1 | >63 | 14 ± 13 µM | 55 | >250 | – | – | –
3 | CCOC(=O)Nc1ccc(SCc2cc(OC)cc(OC)c2)nc1N [9 c, Ethyl-{2-amino-6-[(3 ,5-dimethoxybenzylthio)pyridin-3-yl]}carbamate] | – | 450 mV | – | – | – | >250 | – | – | 134 ± 22 | – | – | 3.61
4 | CCOC(=O)Nc1ccc(SCc2ccccn2)nc1N [9 d, Ethyl-{2-amino-6-[(pyridin-2-ylmethylthio)pyridin-3-yl]}carbamate] | – | 499 mV | – | – | – | >1000 | – | – | 831 ± 149 | – | – | 2.62
5 | CCOC(=O)Nc1ccc(SC(=O)c2ccc(F)cc2)nc1N [9 e, S-{6-Amino-5-[(ethoxycarbonyl)amino]pyridin-2-yl} 4-fluorobenzothioate] | 3 | 573 mV | > 10000 | – | inactive in the tested concentration range | >125 | – | – | >250 | – | – | –
6 | CCOC(=O)Nc1ccc(SCCN2CCCCC2)nc1N [9 f] | – | 573 mV | – | – | – | >500 | – | – | >500 | – | – | 2.04
7 | CNc1nc(SCc2ccccc2)ccc1NC(=O)Cc1cc(F)cc(F)c1 [9 g, N‐[6‐(Benzylthio)‐2‐(methylamino)pyridin‐3‐yl]‐2‐(3,5‐difluorophenyl)acetamide] | 4.27 | 631 mV | 15 ± 2 | 147 ± 9 | markedly more potent and effective | >7.5 | 6 ± 3 µM and 6 ± 03 µM | 400 | >10 | 4 ± 4 | 267 | –
8 | CCOC(=O)Nc1ccc(SCc2ccc(F)cc2)nc1C [9 h, E t hyl [6-(4-fluorobenzylthio)-2-methylpyridin-3-yl]carbamate] | 3.85 | 855 mV | 269 ± 31 | 129 ± 3 | – | >10 | >10 µM | – | >30 | 25 ± 16 | 93 | –
9 | Nc1nc([S+]([O-])Cc2ccc(F)cc2)ccc1NC(=O)c1ccc(F)c(F)c1 (centres unmarked) [10 a, N-[2-Amino-6-(4-fluorobenzylsulfinyl)pyridin-3-yl]-3 ,4-difluorobenzamide] | 3.24 | 628 mV | > 10000 | – | – | >100 | – | – | >125 | – | – | –
10 | CCOC(=O)Nc1ccc([S+]([O-])Cc2ccc(-c3ccccc3)cc2)nc1N (centres unmarked) [10 b, E t hyl {6-[(1,1'-biphenyl-4-yl)methylsulfinyl]-2-aminopyridin-3-yl}carbamate] | 3.72 | 654 mV | > 10000 | – | – | >63 | – | – | >63 | – | – | –
11 | CCOC(=O)Nc1ccc([S+]([O-])Cc2ccc(F)cc2)nc1C (centres unmarked) [10 d] | 3.02 | n.o.^[g] | > 10000 | – | – | >500 | – | – | >500 | – | – | –
12 | CCOC(=O)Nc1ccc(NCc2ccc(F)cc2)nc1N [Compound 1, Flupirtine, reference compound] | 2.96 | 350 mV | 918 ± 99 | 100 | – | 487 ± 51 | 103 ± 47 µM | 112 | 547 ± 111 | 74 ± 40 | 81 | –
